Published values pooled from the literature.
Each line is one published result; the experiments were not run side by side.
MAOA: Amine oxidase [flavin-containing] A (MAOA, Homo sapiens, UniProt P21397)
Rps6ka1: Ribosomal protein S6 kinase alpha-1 (Rps6ka1, Rattus norvegicus, UniProt Q63531)
VIPR1: Vasoactive intestinal polypeptide receptor 1 (VIPR1, Homo sapiens, UniProt P32241)
PRMT3: Protein arginine N-methyltransferase 3 (PRMT3, Homo sapiens, UniProt O60678)
Faah: Fatty-acid amide hydrolase 1 (Faah, Rattus norvegicus, UniProt P97612)
LDHA: L-lactate dehydrogenase A chain (LDHA, Homo sapiens, UniProt P00338)
Tspo: Translocator protein (Tspo, Rattus norvegicus, UniProt P16257)

| SMILES | target | assay | setting | inhibition [%] |
| --- | --- | --- | --- | --- |
| Cc1cc([N+](=O)[O-])ccc1NC(=O)c1ccc2c(c1)OCO2 | MAOA | enzyme activity, inhibitor | 1 µM, 20 min | 7 |
| CC[C@H](C)[C@H](NC(=O)[C@H](CCC(N)=O)NC(=O)[C@H](CC(C)C)NC(=O)[C@H](CCSC)NC(=O)[C@H](CCCCN)NC(=O)[C@H](CO)NC(=O)[C@H](CO)NC(=O)[C@H](CCSC)NC(=O)[C@H](CC(C)C)NC(=O)[C@H](CC(N)=O)NC(=O)[C@@H](NC(=O)[C@@H](NC(=O)[C@H](CO)NC(=O)[C@H](CC(C)C)NC(=O)[C@H](CS)NC(=O)[C@H](CCCNC(=N)N)NC(=O)[C@H](CC(=O)O)NC(=O)[C@H](Cc1c[nH]c2ccccc12)NC(=O)[C@H](Cc1ccccc1)NC(=O)[C@H](C)NC(=O)[C@H](CCC(=O)O)NC(=O)[C@@H](N)CCCCN)C(C)C)[C@@H](C)CC)C(=O)N[C@@H](CC(N)=O)C(=O)N[C@@H](C)C(=O)O | Cyclin-dependent kinase 5, with p25 (CDK5, Homo sapiens, UniProt Q00535) | enzyme activity, inhibitor, radiometric | 500 µM | 72 |
| COc1cc(/C=C/C(=O)N2CCc3ccccc3C2)ccc1OCc1ccccc1 | MAOA | enzyme activity, inhibitor, fluorescence | 62.5 µM | 20.6 |
| CNC(=O)c1cc(Oc2ccc(NC(=O)Nc3ccc(Cl)c(C(F)(F)F)c3)cc2)ccn1 | Rps6ka1 | enzyme activity, inhibitor | 0.3 µM | 11 |
| COc1cc(NC(C)=O)c(Cl)cc1C(=O)Nc1nccs1 | VIPR1 | cell-free assay | 10 µM | -13.5 |
| N=C(NCCCSC[C@H]1O[C@@H](n2cnc3c(NCCCc4ccccc4)ncnc32)[C@H](O)[C@@H]1O)NCCCc1ccccc1 | PRMT3 | enzyme activity, inhibitor, fluorescence | 10 µM | 10.4 |
| O=C(OC(C(F)(F)F)C(F)(F)F)N1CCC(CCn2nnc3ccccc32)CC1 | Faah | enzyme activity, inhibitor | 10 µM | 47 |
| COC(=O)CN=c1scc(-c2ccccc2)n1-c1ccc(C)cc1 | LDHA | enzyme activity, inhibitor, fluorescence | 100 µM, pH 7.2 | 52 |
| CC1=C(C(=O)Nc2ccc([N+](=O)[O-])cc2Cl)Cc2ccccc21 | MAOA | enzyme activity, inhibitor | 1 µM, 20 min | -3 |
| N=C(NCCCSC[C@H]1O[C@@H](n2cnc3c(NCCCc4ccccc4)ncnc32)[C@H](O)[C@@H]1O)NCC1CCC1 | PRMT3 | enzyme activity, inhibitor, fluorescence | 10 µM | 0 |
| CCCNc1nc2ccccc2n1Cc1ccc(Cl)cc1 | Tspo | cell-free assay | 10 µM | 49.2 |
| N=C(NCCCSC[C@H]1O[C@@H](n2cnc3c(NCCCc4ccccc4)ncnc32)[C@H](O)[C@@H]1O)NC1CCC1 | PRMT3 | enzyme activity, inhibitor, fluorescence | 10 µM | -37.6 |
| O=C1N=C(N2CCCCN2)S/C1=C\c1ccc(F)cc1O | Kappa-type opioid receptor (Oprk1, Rattus norvegicus, UniProt P34975) | ligand displacement, radioligand | 10 µM | 11 |
| Cc1ccc(-n2nc(C(C)(C)C)cc2NC(=O)Nc2ccc(OCCN3CCOCC3)c3ccccc23)cc1 | Tyrosine-protein phosphatase non-receptor type 1 (PTPN1, Homo sapiens, UniProt P18031) | enzyme activity, inhibitor | 10 µM | 18 |
| COC(=O)CN=c1scc(-c2ccccc2)n1-c1ccccc1 | LDHA | enzyme activity, inhibitor, fluorescence | 100 µM, pH 7.2 | 33 |
| CN1CC(Oc2cnc(C#N)cc2-c2ccn3nc(NC(=O)C4CC4)cc3c2)C1 | Cyclin-dependent kinase-like 4 (CDKL4, Homo sapiens, UniProt Q5MAI5) | enzyme activity, inhibitor | 1 µM | -9 |
| Cc1ccc(C(=O)Nc2ccc([N+](=O)[O-])cc2C(F)(F)F)cc1 | MAOA | enzyme activity, inhibitor | 1 µM, 20 min | 10 |
| N=C(NCCCSC[C@H]1O[C@@H](n2cnc3c(NCCCc4ccccc4)ncnc32)[C@H](O)[C@@H]1O)NCC1CC1 | PRMT3 | enzyme activity, inhibitor, fluorescence | 10 µM | -19.4 |

| SMILES | target | assay | setting | inhibition [%] |
| --- | --- | --- | --- | --- |
| CCN(c1cc(C#CCN2CCOCC2)cc(C(=O)NCc2c(C)cc(C)[nH]c2=O)c1C)[C@H]1CC[C@H](N(C)CCOC)CC1 | PRMT3 | enzyme activity, inhibitor | 1 µM | 10 |
| Nc1ncnc2c1ncn2[C@@H]1O[C@H](CSCCNC(=O)NCc2ccccc2)[C@@H](O)[C@H]1O | Protein arginine N-methyltransferase 5 (PRMT5, Homo sapiens, UniProt O14744) | enzyme activity, inhibitor, radiometric | 10 µM | > 95 |
| N=C(NCCCSC[C@H]1O[C@@H](n2cnc3c(NCCCc4ccccc4)ncnc32)[C@H](O)[C@@H]1O)NC1CC1 | PRMT3 | enzyme activity, inhibitor, fluorescence | 10 µM | -8.93 |
| O=C(Nc1cc(F)ccc1[N+](=O)[O-])c1cc(Cl)ccc1O | MAOA | enzyme activity, inhibitor | 1 µM, 20 min | 8 |
| N=C(NCCCO)NCCCSC[C@H]1O[C@@H](n2cnc3c(NCCCc4ccccc4)ncnc32)[C@H](O)[C@@H]1O | PRMT3 | enzyme activity, inhibitor, fluorescence | 10 µM | 7.1 |
| Oc1cccc(Nc2nc(-c3ccc(F)cc3F)cs2)c1 | Tspo | ligand displacement, radioligand | 10 µM | 63 |
| COC(=O)CN=c1scc(-c2ccccc2)n1-c1ccc(Cl)cc1 | LDHA | enzyme activity, inhibitor, fluorescence | 100 µM, pH 7.2 | 41 |
| Cc1ccc2c(ccn2CCC2CCN(C(=O)OC(C(F)(F)F)C(F)(F)F)CC2)c1 | Faah | enzyme activity, inhibitor | 10 µM | 36 |
| CC(C)CCN[C@@H]1C[C@@H](c2ccc(Cl)c(Cl)c2)c2ccccc21 (relative stereo) | Glutathione reductase, mitochondrial (GSR, Homo sapiens, UniProt P00390) | enzyme activity, inhibitor | 25 µM | < 12 |
| N#Cc1cc(Cn2c(N3CCCC3)nc3ccccc32)ccc1F | Tspo | cell-free assay | 10 µM | 76.7 |
| N#Cc1ccc(NC(=O)c2ccc3c(c2)OCO3)cc1 | MAOA | enzyme activity, inhibitor | 1 µM, 20 min | 38 |
| O=C(c1ccc(Cl)cc1)N(Cc1ccccc1)C1CCCCC1 | VIPR1 | cell-free assay | 10 µM | -0.7 |
| O=C(Nc1ccc(OC(F)(F)F)cc1)c1cc(Cl)ccc1O | MAOA | enzyme activity, inhibitor | 1 µM, 20 min | 74 |
| CCCCNC(=N)NCCCSC[C@H]1O[C@@H](n2cnc3c(NCCCc4ccccc4)ncnc32)[C@H](O)[C@@H]1O | PRMT3 | enzyme activity, inhibitor, fluorescence | 10 µM | 11.1 |
| COc1cc([N+](=O)[O-])ccc1NC(=O)c1ccc(Cl)cc1 | MAOA | enzyme activity, inhibitor | 1 µM, 20 min | 2 |
| Cc1ccc(Nc2nccc(N(C)c3ccc4c(C)n(C)nc4c3)n2)cc1S(N)(=O)=O | Rps6ka1 | enzyme activity, inhibitor | 10 µM | 41 |
| O=C(Nc1cccc(Cl)c1)c1cc(Cl)ccc1O | MAOA | enzyme activity, inhibitor | 1 µM, 20 min | 15 |
| COC(=O)CN=c1scc(-c2ccccc2)n1-c1ccccc1C | LDHA | enzyme activity, inhibitor, fluorescence | 100 µM, pH 7.2 | 43 |
